In ChEMBL document CHEMBL3734666, “Lipophilic vancomycin aglycon dimer with high activity against vancomycin-resistant bacteria” (2015):
Values after ≈ are worked out from the molar mass of the structure shown. Active and inactive are the calls of the source. No cut-off for these calls is given here.

What was measured:
[1] = tested on: Staphylococcus aureus; assay: Antibacterial activity against vancomycin-intermediate-resistant Staphylococcus aureus […] after 24 hrs by broth micro dilution assay; type: functional
Outline: (§1)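 MIC read against vancomycin-sensitive staphylococci (MSSA, MRSA) and enterococci (VSE), plus vancomycin-resistant staphylococci (VISA) and enterococci (VRE).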

[2] = tested on: Enterococcus faecium; assay: Antibacterial activity against vancomycin-resistant Enterococcus faecium ATCC 51559 after 24 hrs by broth micro dilution assay; type: functional; conditions: ATCC 51559, 24 h; outline: as §1
[3] = tested on: Enterococcus faecium; assay: Antibacterial activity against vancomycin-sensitive Enterococcus faecium after 24 hrs by broth micro dilution assay; type: functional
[4] = tested on: Staphylococcus aureus; assay: Antibacterial activity against methicillin-resistant Staphylococcus aureus ATCC 33591 after 24 hrs by broth micro dilution assay; type: functional; conditions: ATCC 33591, 24 h; outline: as §1
[5] = tested on: Staphylococcus aureus; assay: Antibacterial activity against methicillin-sensitive Staphylococcus aureus after 24 hrs by broth micro dilution assay; type: functional; outline: as §1
[6] = tested on: Staphylococcus aureus; assay: Antibacterial activity against methicillin-resistant Staphylococcus aureus ATCC 33591 infected in human whole blood assessed as bacterial burden at 4 uM after 3 hrs (reference value: 7.0 log10 CFU/ml); type: functional
[7] = Binding affinity to N,N'-diacetyl-Lys-D-Ala-D-Lac (unknown origin) by UV-difference spectroscopy
Outline: (§2)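 Binding constants (Ka) measured by UV-difference spectroscopy with the model ligands N,N′-diacetyl-Lys-D-Ala-D-Ala (sensitive) and N,N′-diacetyl-Lys-D-Ala-D-Lac (resistant).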

[8] = Binding affinity to N,N'-diacetyl-Lys-D-Ala-D-Ala (unknown origin) by UV-difference spectroscopy; outline: as §2
[9] = tested on: Staphylococcus aureus; assay: Bacteriostatic activity against methicillin-resistant Staphylococcus aureus ATCC 33591 at 2 to 4 uM measured after 6 hrs; type: functional, organism-based
[10] = tested on: Staphylococcus aureus; assay: Bacteriostatic activity against methicillin-resistant Staphylococcus aureus ATCC 33591 at 2 to 4 uM measured within 6 hrs; type: functional, organism-based
[11] = tested on: Staphylococcus aureus; assay: Antibacterial activity against methicillin-resistant Staphylococcus aureus ATCC 33591 infected in human whole blood assessed as bacterial burden at 2 uM after 3 hrs (reference value: 7.0 log10 CFU/ml); type: functional
[12] = tested on: Staphylococcus aureus; assay: Bactericidal activity against methicillin-resistant Staphylococcus aureus ATCC 33591 assessed as reduction in bacterial burden at 4 uM measured within 24 hrs by time-kill assay; type: functional, organism-based
Outline: (§3)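 Time-kill assay on MRSA starting near 8log₁₀ CFU/mL, with compound at 2 and 4 µM. Viable counts were taken over 24 h, including a 3 h point, with a detection limit of <50 CFU/mL.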

[13] = tested on: Enterococcus faecium; assay: Inhibition of peptidoglycan biosynthesis in vancomycin-resistant Enterococcus faecium ATCC 51559 assessed as accumulation of UDP-MurNAc-pp at 5 uM after 60 mins by mass spectrometric analysis; type: functional, organism-based
[14] = tested on: Staphylococcus aureus; assay: Bactericidal activity against methicillin-resistant Staphylococcus aureus ATCC 33591 assessed as reduction in bacterial burden at 4 uM measured within 3 hrs by time-kill assay; type: functional; outline: as §3

Question: What does the source list for `CN[C@H](CC(C)C)C(=O)N[C@@H]1C(=O)N[C@H](CC(N)=O)C(=O)N[C@@H]2C(=O)N[C@@H]3C(=O)N[C@@H](C(=O)N[C@H](C(=O)NCCCCCCCCNC(=O)[C@H]4NC(=O)[C@@H]5NC(=O)[C@@H](NC(=O)[C@H]6NC(=O)[C@@H](CC(N)=O)NC(=O)[C@@H](NC(=O)[C@@H](CC(C)C)NC)[C@@H](O)c7ccc(c(Cl)c7)Oc7cc6cc(c7O)Oc6ccc(cc6Cl)[C@@H]5O)c5ccc(O)c(c5)-c5c(O)cc(O)cc54)c4cc(O)cc(O)c4-c4cc3ccc4O)[C@@H](O)c3ccc(c(Cl)c3)Oc3cc2cc(c3O)Oc2ccc(cc2Cl)[C@@H]1O`?
Answer: MIC [1]: 0.2 µM (≈ 0.479 µg/mL); MIC [2]: 25.8 µM (≈ 61.8 µg/mL); MIC [3]: 0.6 µM (≈ 1.44 µg/mL); MIC [4]: 0.6 µM (≈ 1.44 µg/mL); MIC [5]: 0.8 µM (≈ 1.92 µg/mL)

Question: Which results are given for `CN[C@@H](CC(C)C)C(=O)N[C@H]1C(=O)N[C@@H](CC(N)=O)C(=O)N[C@H]2C(=O)N[C@H]3C(=O)N[C@H](C(=O)N[C@@H](C(=O)O)c4cc(O)cc(O)c4-c4cc3ccc4O)[C@H](O)c3ccc(c(Cl)c3)Oc3cc2cc(c3O[C@H]2O[C@@H](CO)[C@H](O)[C@@H](O)[C@@H]2O[C@@H]2C[C@@](C)(N)[C@@H](O)[C@@H](C)O2)Oc2ccc(cc2Cl)[C@H]1O`?
Answer: MIC [1]: 13 µM (≈ 18.8 µg/mL); MIC [2]: 750 µM (≈ 1090 µg/mL); Activity [6]: 1 log10CFU/ml; Ka [7]: 5 ×10² /M; Ka [8]: 1 ×10⁵ /M; Activity [9]: inactive; MIC [3]: 0.6 µM (≈ 0.87 µg/mL); MIC [4]: 0.7 µM (≈ 1.01 µg/mL); MIC [5]: 0.6 µM (≈ 0.87 µg/mL); Activity [10]: Active

Question: Which results are given for `CCCCCCCCN(CCCNC(=O)[C@H]1NC(=O)[C@H]2NC(=O)[C@H](NC(=O)[C@@H]3NC(=O)[C@H](CC(N)=O)NC(=O)[C@H](NC(=O)[C@@H](CC(C)C)NC)[C@H](O)c4ccc(c(Cl)c4)Oc4cc3cc(c4O)Oc3ccc(cc3Cl)[C@H]2O)c2ccc(O)c(c2)-c2c(O)cc(O)cc21)CCCNC(=O)C(F)(F)F`?
Answer: MIC [1]: 0.8 µM (≈ 1.17 µg/mL); MIC [2]: 6.5 µM (≈ 9.52 µg/mL); MIC [3]: 0.4 µM (≈ 0.586 µg/mL); MIC [4]: 1 µM (≈ 1.47 µg/mL); MIC [5]: 0.8 µM (≈ 1.17 µg/mL)

Question: For `CN[C@H](CC(C)C)C(=O)N[C@@H]1C(=O)N[C@H](CC(N)=O)C(=O)N[C@@H]2C(=O)N[C@@H]3C(=O)N[C@@H](C(=O)N[C@H](C(=O)NCCC[N+](C)(C)CCCCCCCC[N+](C)(C)CCCNC(=O)[C@H]4NC(=O)[C@@H]5NC(=O)[C@@H](NC(=O)[C@H]6NC(=O)[C@@H](CC(N)=O)NC(=O)[C@@H](NC(=O)[C@@H](CC(C)C)NC)[C@@H](O)c7ccc(c(Cl)c7)Oc7cc6cc(c7O)Oc6ccc(cc6Cl)[C@@H]5O)c5ccc(O)c(c5)-c5c(O)cc(O)cc54)c4cc(O)cc(O)c4-c4cc3ccc4O)[C@@H](O)c3ccc(c(Cl)c3)Oc3cc2cc(c3O)Oc2ccc(cc2Cl)[C@@H]1O`, which MIC [1] is on record?
Answer: 0.1 µM

Question: What about the MIC [2] of the same molecule?
Answer: 48 µM

Question: What about the MIC [3] of the same molecule?
Answer: 0.05 µM

Question: What about the MIC [4] of the same molecule?
Answer: 0.3 µM

Question: What about the MIC [5] of the same molecule?
Answer: 0.2 µM

Question: What does the source list for `CN[C@H](CC(C)C)C(=O)N[C@H]1C(=O)N[C@@H](CC(N)=O)C(=O)N[C@H]2C(=O)N[C@H]3C(=O)N[C@H](C(=O)N[C@H](C(=O)NCCCCCCCCNC(=O)C(F)(F)F)c4cc(O)cc(O)c4-c4cc3ccc4O)[C@H](O)c3ccc(c(Cl)c3)Oc3cc2cc(c3O)Oc2ccc(cc2Cl)[C@H]1O`?
Answer: MIC [1]: 0.6 µM (≈ 0.82 µg/mL); MIC [2]: 30.5 µM (≈ 41.7 µg/mL); MIC [3]: 0.6 µM (≈ 0.82 µg/mL); MIC [4]: 2 µM (≈ 2.73 µg/mL); MIC [5]: 1 µM (≈ 1.37 µg/mL)

Question: Which MIC [1] does the source give for `CN[C@H](CC(C)C)C(=O)N[C@H]1C(=O)N[C@@H](CC(N)=O)C(=O)N[C@H]2C(=O)N[C@H]3C(=O)N[C@H](C(=O)N[C@H](C(=O)O)c4cc(O)cc(O)c4-c4cc3ccc4O)[C@H](O)c3ccc(c(Cl)c3)Oc3cc2cc(c3O)Oc2ccc(cc2Cl)[C@H]1O` [VANCOMYCIN AGLYCON] here?
Answer: 4 µM (≈ 4.58 µg/mL)

Question: And the MIC [2]?
Answer: > 100 µM

Question: And the MIC [3]?
Answer: 1.8 µM (≈ 2.06 µg/mL)

Question: What about the MIC [4] of the same molecule?
Answer: 1 µM (≈ 1.14 µg/mL)

Question: And the MIC [5]?
Answer: 1 µM (≈ 1.14 µg/mL)

Question: What does the source list for `CCCCCCCCN(CCCNC(=O)[C@H]1NC(=O)[C@@H]2NC(=O)[C@@H](NC(=O)[C@H]3NC(=O)[C@@H](CC(N)=O)NC(=O)[C@@H](NC(=O)[C@@H](CC(C)C)NC)[C@@H](O)c4ccc(c(Cl)c4)Oc4cc3cc(c4O)Oc3ccc(cc3Cl)[C@@H]2O)c2ccc(O)c(c2)-c2c(O)cc(O)cc21)CCCNC(=O)[C@@H]1NC(=O)[C@H]2NC(=O)[C@H](NC(=O)[C@@H]3NC(=O)[C@H](CC(N)=O)NC(=O)[C@H](NC(=O)[C@@H](CC(C)C)NC)[C@H](O)c4ccc(c(Cl)c4)Oc4cc3cc(c4O)Oc3ccc(cc3Cl)[C@H]2O)c2ccc(O)c(c2)-c2c(O)cc(O)cc21`?
Answer: Activity [11]: 4.5 log10CFU/ml; MIC [1]: 0.6 µM (≈ 1.5 µg/mL); MIC [2]: 2.5 µM (≈ 6.24 µg/mL); Ka [7]: 5.7 ×10³ /M; Activity [12]: Active; Ka [8]: 1 ×10⁵ /M; MIC [3]: 0.5 µM (≈ 1.25 µg/mL); MIC [4]: 0.6 µM (≈ 1.5 µg/mL); inhibition [13]: Active; MIC [5]: 0.6 µM (≈ 1.5 µg/mL); Activity [14]: 3 log10CFU/ml

Question: What does the source list for `CN[C@H](CC(C)C)C(=O)N[C@H]1C(=O)N[C@@H](CC(N)=O)C(=O)N[C@H]2C(=O)N[C@H]3C(=O)N[C@H](C(=O)N[C@H](C(=O)NCCC[N+](C)(C)CCCCCCCC[N+](C)(C)CCCNC(=O)C(F)(F)F)c4cc(O)cc(O)c4-c4cc3ccc4O)[C@H](O)c3ccc(c(Cl)c3)Oc3cc2cc(c3O)Oc2ccc(cc2Cl)[C@H]1O`?
Answer: MIC [1]: 0.5 µM; MIC [2]: > 100 µM; MIC [3]: 0.2 µM; MIC [4]: 1 µM; MIC [5]: 1 µM
